Measurements from ChEMBL document CHEMBL5058577, “EUbOPEN Chemogenomics Library 2 (Multiplex)” (2022).

Tested on: U2OS
Assay: Multiplex assay against U2OS
Format: toxicity, cell-based
Conditions: human
Outline: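 Live cells were stained at seeding with Hoechst33342, BioTracker Green Microtubule Cytoskeleton Dye, MitoTracker Red and Annexin V Alexa Fluor 680. Following compound addition, they were imaged on a CQ1 microscope at 37°C and 5% CO2 and gated by CellPathfinder machine learning into Hoechst high-intensity objects or normal cells, with normal cells split into healthy, pyknosed or fragmented nuclei and pyknosed cells into mitotic or apoptotic. Tubulin, mitochondrial-mass and membrane-permeability phenotypes are per cents of healthy-nucleus cells.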

[1] = 12 h, 1 µM, compound concentration 1 uM, replicate 1
[2] = 12 h, 1 µM, compound concentration 1 uM, replicate 2
[3] = 12 h, 10 µM, compound concentration 10 uM, replicate 1
[4] = 12 h, 10 µM, compound concentration 10 uM, replicate 2
[5] = 24 h, 1 µM, compound concentration 1 uM, replicate 1
[6] = 24 h, 1 µM, compound concentration 1 uM, replicate 2
[7] = 24 h, 10 µM, compound concentration 10 uM, replicate 1
[8] = 24 h, 10 µM, compound concentration 10 uM, replicate 2
[9] = 48 h, 1 µM, compound concentration 1 uM, replicate 1
[10] = 48 h, 1 µM, compound concentration 1 uM, replicate 2
[11] = 48 h, 10 µM, compound concentration 10 uM, replicate 1
[12] = 48 h, 10 µM, compound concentration 10 uM, replicate 2

CCCOc1ccc2[nH]cc(C3=CCNCC3)c2n1.Cl
Population Apoptotic (%) [1]: 80%
Population Fragmented Nuclei (%) [1]: 31%
Population Healthy Nuclei (%) [1]: 58%
Population Hoechst High Intensity Objects (%) [1]: 2%
Population Membrane Permeable-Phenotype (%) [1]: 2%
Population Mitochondria Different-Phenotype (%) [1]: 1%
Population Mitotic Cells (%) [1]: 19%
Population Normal (%) [1]: 97%
Population Pyknosed Nuclei (%) [1]: 9%
Population Tubulin-Different-Phenotype (%) [1]: 1%
Total Cell Count [1]: 218
Population Apoptotic (%) [2]: 87%
Population Fragmented Nuclei (%) [2]: 13%
Population Healthy Nuclei (%) [2]: 78%
Population Hoechst High Intensity Objects (%) [2]: 1%
Population Membrane Permeable-Phenotype (%) [2]: 11%
Population Mitochondria Different-Phenotype (%) [2]: 7%
Population Mitotic Cells (%) [2]: 12%
Population Normal (%) [2]: 98%
Population Pyknosed Nuclei (%) [2]: 8%
Population Tubulin-Different-Phenotype (%) [2]: 5%
Total Cell Count [2]: 98
Population Apoptotic (%) [3]: 86%
Population Fragmented Nuclei (%) [3]: 24%
Population Healthy Nuclei (%) [3]: 66%
Population Hoechst High Intensity Objects (%) [3]: 4%
Population Membrane Permeable-Phenotype (%) [3]: 6%
Population Mitochondria Different-Phenotype (%) [3]: 5%
Population Mitotic Cells (%) [3]: 13%
Population Normal (%) [3]: 96%
Population Pyknosed Nuclei (%) [3]: 8%
Population Tubulin-Different-Phenotype (%) [3]: 3%
Total Cell Count [3]: 275
Population Apoptotic (%) [4]: 60%
Population Fragmented Nuclei (%) [4]: 17%
Population Healthy Nuclei (%) [4]: 74%
Population Hoechst High Intensity Objects (%) [4]: 0%
Population Membrane Permeable-Phenotype (%) [4]: 12%
Population Mitotic Cells (%) [4]: 40%
Population Normal (%) [4]: 100%
Population Pyknosed Nuclei (%) [4]: 7%
Population Tubulin-Different-Phenotype (%) [4]: 6%
Total Cell Count [4]: 134
Population Apoptotic (%) [5]: 70%
Population Fragmented Nuclei (%) [5]: 27%
Population Healthy Nuclei (%) [5]: 61%
Population Hoechst High Intensity Objects (%) [5]: 1%
Population Membrane Permeable-Phenotype (%) [5]: 6%
Population Mitochondria Different-Phenotype (%) [5]: 1%
Population Mitotic Cells (%) [5]: 29%
Population Normal (%) [5]: 98%
Population Pyknosed Nuclei (%) [5]: 10%
Population Tubulin-Different-Phenotype (%) [5]: 3%
Total Cell Count [5]: 252
Population Apoptotic (%) [6]: 90%
Population Fragmented Nuclei (%) [6]: 18%
Population Healthy Nuclei (%) [6]: 73%
Population Hoechst High Intensity Objects (%) [6]: 2%
Population Membrane Permeable-Phenotype (%) [6]: 3%
Population Mitochondria Different-Phenotype (%) [6]: 3%
Population Mitotic Cells (%) [6]: 9%
Population Normal (%) [6]: 97%
Population Pyknosed Nuclei (%) [6]: 8%
Population Tubulin-Different-Phenotype (%) [6]: 2%
Total Cell Count [6]: 138
Population Apoptotic (%) [7]: 92%
Population Fragmented Nuclei (%) [7]: 25%
Population Healthy Nuclei (%) [7]: 66%
Population Hoechst High Intensity Objects (%) [7]: 3%
Population Membrane Permeable-Phenotype (%) [7]: 5%
Population Mitochondria Different-Phenotype (%) [7]: 3%
Population Mitotic Cells (%) [7]: 7%
Population Normal (%) [7]: 96%
Population Pyknosed Nuclei (%) [7]: 8%
Population Tubulin-Different-Phenotype (%) [7]: 3%
Total Cell Count [7]: 323
Population Apoptotic (%) [8]: 72%
Population Fragmented Nuclei (%) [8]: 14%
Population Healthy Nuclei (%) [8]: 78%
Population Hoechst High Intensity Objects (%) [8]: 0%
Population Membrane Permeable-Phenotype (%) [8]: 11%
Population Mitochondria Different-Phenotype (%) [8]: 2%
Population Mitotic Cells (%) [8]: 27%
Population Normal (%) [8]: 99%
Population Pyknosed Nuclei (%) [8]: 6%
Population Tubulin-Different-Phenotype (%) [8]: 4%
Total Cell Count [8]: 162
Population Apoptotic (%) [9]: 91%
Population Fragmented Nuclei (%) [9]: 19%
Population Healthy Nuclei (%) [9]: 69%
Population Hoechst High Intensity Objects (%) [9]: 2%
Population Membrane Permeable-Phenotype (%) [9]: 5%
Population Mitochondria Different-Phenotype (%) [9]: 3%
Population Mitotic Cells (%) [9]: 8%
Population Normal (%) [9]: 97%
Population Pyknosed Nuclei (%) [9]: 10%
Population Tubulin-Different-Phenotype (%) [9]: 1%
Total Cell Count [9]: 350
Population Apoptotic (%) [10]: 75%
Population Healthy Nuclei (%) [10]: 74%
Population Membrane Permeable-Phenotype (%) [10]: 9%
Population Mitotic Cells (%) [10]: 25%
Population Pyknosed Nuclei (%) [10]: 6%
Population Tubulin-Different-Phenotype (%) [10]: 3%
Total Cell Count [10]: 183
Population Apoptotic (%) [11]: 100%
Population Fragmented Nuclei (%) [11]: 18%
Population Healthy Nuclei (%) [11]: 75%
Population Hoechst High Intensity Objects (%) [11]: 4%
Population Membrane Permeable-Phenotype (%) [11]: 5%
Population Mitochondria Different-Phenotype (%) [11]: 2%
Population Mitotic Cells (%) [11]: 0%
Population Normal (%) [11]: 95%
Population Pyknosed Nuclei (%) [11]: 6%
Population Tubulin-Different-Phenotype (%) [11]: 3%
Total Cell Count [11]: 423
Population Apoptotic (%) [12]: 94%
Population Fragmented Nuclei (%) [12]: 13%
Population Healthy Nuclei (%) [12]: 78%
Population Hoechst High Intensity Objects (%) [12]: 0%
Population Membrane Permeable-Phenotype (%) [12]: 6%
Population Mitochondria Different-Phenotype (%) [12]: 3%
Population Mitotic Cells (%) [12]: 5%
Population Normal (%) [12]: 99%
Population Pyknosed Nuclei (%) [12]: 7%
Total Cell Count [12]: 243
